Article PMC5116011 (The Journal of antibiotics, 2016)
In brackets after ≈: the same amount, converted by molar mass. Where two headings read alike, the source gives them in different places.

Key:
[1] = test system: S. aureus -ATCC29213 (MSSA); test: MIC, microbroth dilution in Mueller-Hinton broth; type: cell-based; conditions: Staphylococcus aureus, read-out: MIC MSSA
Procedure, shortened: (§1)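 CLSI broth microdilution in cation-adjusted Mueller-Hinton broth. Inocula were grown from MH agar colonies in MH broth, with a final inoculum of 10^5 CFU/ml. Test compound final range was 200–0.2 µg/ml, incubated 37°C for 18–20 h. MIC was the lowest concentration preventing visible growth. Runs were at least duplicate, and the mean MIC was reported.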

[2] = test system: E. coli BW25113 ΔtolC derivative JW5503-1; test: MIC, microbroth dilution in Mueller-Hinton broth; type: cell-based, Escherichia coli; conditions: for MIC: Escherichia coli
E. coli BW25113 = test: MIC, microbroth dilution in Mueller-Hinton broth; type: cell-based, Escherichia coli; conditions: for MIC EC MH+BP/CCCP / MIC EC +: E. coli BW25113; for MIC EC MH+BP/CCCP: MH broth with 30 µg/ml 2,2′-bipyridyl and 50 µg/ml CCCP; for MIC EC +: with clavulanic acid (6µg/ml); for MIC: Escherichia coli, BW25113, read-out: MIC EC, E. coli BW25113, Mueller-Hinton broth (Table 2)
B. anthracis sterne = test: microbe, parasite or virus in culture; type: cell-based; conditions: Bacillus anthracis, read-out: MIC BA
P. vulgaris ATCC 33420 = test: MIC, microbroth dilution in Mueller-Hinton broth; type: cell-based; conditions: Proteus vulgaris, ATCC33420, read-out: MIC PV
B. subtilis ATCC23857 = test: MIC, microbroth dilution in Mueller-Hinton broth; type: cell-based; conditions: Bacillus subtilis, ATCC23857, read-out: MIC BS
Procedure, shortened: as §1

S. aureus NRS 70 (MRSA) = test: MIC, microbroth dilution in Mueller-Hinton broth; type: cell-based; conditions: Staphylococcus aureus, MRSA|NRS70, read-out: MIC MRSA
Procedure, shortened: as §1

S. pneumoniae R6 = test: MIC, microbroth dilution in Mueller-Hinton broth; type: cell-based; conditions: Streptococcus pneumoniae, R6, read-out: MIC SP
Procedure, shortened: as §1

P. mirabilis ATCC 25933 = test: MIC, microbroth dilution in Mueller-Hinton broth; type: cell-based; conditions: Proteus mirabilis, ATCC25933, read-out: MIC PM
S. pyogenes ATCC700294 = test: MIC, microbroth dilution in Mueller-Hinton broth; type: cell-based; conditions: Streptococcus pyogenes, ATCC700294, read-out: MIC SPy
Procedure, shortened: as §1

P. aeruginosa PA01 = test: MIC, microbroth dilution in Mueller-Hinton broth; type: cell-based, Pseudomonas aeruginosa; conditions: for MIC PA MH+BP/CCCP / MIC PA +: P. aeruginosa PA01; for MIC PA MH+BP/CCCP: MH broth with 30 µg/ml 2,2′-bipyridyl and 50 µg/ml CCCP; for MIC PA +: with clavulanic acid (6µg/ml); for MIC: Pseudomonas aeruginosa
E. faecalis ATCC33186 = test: MIC, microbroth dilution in Mueller-Hinton broth; type: cell-based; conditions: Enterococcus faecalis, ATCC33186, read-out: MIC EF
Procedure, shortened: as §1

[3] = test system: E. coli BW25113 ΔampC derivative JW4111-2; type: cell-based, Escherichia coli; conditions: for MIC: Escherichia coli, BW25113, read-out: MIC ECΔampC −
[4] = BW25113, read-out: MIC ECΔtolC MH
[5] = BW25113, read-out: MIC ECΔtolC MH+BP

CC(C)CC1NC(=O)C(C(=O)NC(C(=O)NC2C(=O)N3C2SC(C)(C)C3C(=O)O)c2ccccc2)=C1O (stereo not drawn) [Compound 1903]
MIC [1]: 0.78 µg/mL (≈ 1.47 µM) | MIC ECΔtolC MH+CCCP ([2]; E. coli BW25113 ΔtolC JW5503-1, MH broth containing 50 µg/ml CCCP): 1.56 µg/mL (≈ 2.94 µM) | MIC ([2]; BW25113, read-out: MIC ECΔtolC): 6.25 µg/mL (≈ 11.8 µM) | MIC [2, 4]: 6.2 µg/mL (≈ 11.7 µM) | MIC [2, 5]: 1.56 µg/mL (≈ 2.94 µM) | MIC EC MH+BP/CCCP (E. coli BW25113): 12.5 µg/mL (≈ 23.6 µM) | MIC EC + (E. coli BW25113): 12.5 µg/mL | MIC (E. coli BW25113): 50 µg/mL (≈ 94.2 µM) | MIC (B. anthracis sterne): 3.13 µg/mL (≈ 5.9 µM) | MIC (P. vulgaris ATCC 33420): 25 µg/mL (≈ 47.1 µM) | MIC (B. subtilis ATCC23857): 1.56 µg/mL (≈ 2.94 µM) | MIC (S. aureus NRS 70 (MRSA)): 25 µg/mL (≈ 47.1 µM) | MIC (S. pneumoniae R6): 0.39 µg/mL (≈ 0.735 µM) | MIC (P. mirabilis ATCC 25933): 12.5 µg/mL (≈ 23.6 µM) | MIC (S. pyogenes ATCC700294): 0.39 µg/mL (≈ 0.735 µM) | MIC PA MH+BP/CCCP (P. aeruginosa PA01): 1.56 µg/mL (≈ 2.94 µM) | MIC PA + (P. aeruginosa PA01): 6.25 µg/mL | MIC (P. aeruginosa PA01; PA01, read-out: MIC PA): 12.5 µg/mL (≈ 23.6 µM) | MIC (P. aeruginosa PA01; PA01, read-out: MIC PA MH): 12.5 µg/mL (≈ 23.6 µM) | MIC (P. aeruginosa PA01; PA01, read-out: MIC PA MH+BP): 12.5 µg/mL (≈ 23.6 µM) | MIC (P. aeruginosa PA01; PA01, read-out: MIC PA MH+CCCP): 3.13 µg/mL (≈ 5.9 µM) | MIC (P. aeruginosa PA01; PA01, read-out: MIC PA −): 12.5 µg/mL (≈ 23.6 µM) | MIC (E. faecalis ATCC33186): 25 µg/mL (≈ 47.1 µM) | MIC [3]: 6.25 µg/mL (≈ 11.8 µM) | MIC ECΔampC + [3]: 1.56 µg/mL

CC(C)(C)Oc1ccc(CC2NC(=O)C(C(=O)NC(C(=O)NC3C(=O)N4C3SC(C)(C)C4C(=O)O)c3ccccc3)=C2O)cc1 (stereo not drawn) [Compound 1905]
MIC [1]: 0.78 µg/mL (≈ 1.23 µM) | MIC ([2]; BW25113, read-out: MIC ECΔtolC): 6.25 µg/mL (≈ 9.82 µM) | MIC [2, 4]: 6.25 µg/mL (≈ 9.82 µM) | MIC [2, 5]: 1.56 µg/mL (≈ 2.45 µM) | MIC ECΔtolC MH+BP/CCCP ([2]; {}): 0.78 µg/mL (≈ 1.23 µM) | MIC ECΔtolC MH+CCCP ([2]; {}): 1.56 µg/mL (≈ 2.45 µM) | MIC EC MH+BP/CCCP (E. coli BW25113): 6.25 µg/mL (≈ 9.82 µM) | MIC EC + (E. coli BW25113): 12.5 µg/mL | MIC (E. coli BW25113): 25 µg/mL (≈ 39.3 µM) | MIC (B. anthracis sterne): 3.13 µg/mL (≈ 4.92 µM) | MIC (P. vulgaris ATCC 33420): 50 µg/mL (≈ 78.5 µM) | MIC (B. subtilis ATCC23857): 3.13 µg/mL (≈ 4.92 µM) | MIC (S. aureus NRS 70 (MRSA)): 50 µg/mL (≈ 78.5 µM) | MIC (S. pneumoniae R6): < 0.2 µg/mL | MIC (P. mirabilis ATCC 25933): 25 µg/mL (≈ 39.3 µM) | MIC (S. pyogenes ATCC700294): 0.78 µg/mL (≈ 1.23 µM) | MIC PA MH+BP/CCCP (P. aeruginosa PA01): 0.78 µg/mL (≈ 1.23 µM) | MIC PA + (P. aeruginosa PA01): 12.5 µg/mL | MIC (P. aeruginosa PA01; PA01, read-out: MIC PA): 25 µg/mL (≈ 39.3 µM) | MIC (P. aeruginosa PA01; PA01, read-out: MIC PA MH): 25 µg/mL (≈ 39.3 µM) | MIC (P. aeruginosa PA01; PA01, read-out: MIC PA MH+BP): 6.25 µg/mL (≈ 9.82 µM) | MIC (P. aeruginosa PA01; PA01, read-out: MIC PA MH+CCCP): 3.13 µg/mL (≈ 4.92 µM) | MIC (P. aeruginosa PA01; PA01, read-out: MIC PA −): 25 µg/mL (≈ 39.3 µM) | MIC (E. faecalis ATCC33186): 50 µg/mL (≈ 78.5 µM) | MIC ECΔampC + [3]: 12.5 µg/mL

CC(C)(C)OCC1NC(=O)C(C(=O)NC(C(=O)NC2C(=O)N3C2SC(C)(C)C3C(=O)O)c2ccccc2)=C1O (stereo not drawn) [Compound 1940]
MIC [1]: 1.56 µg/mL (≈ 2.78 µM) | MIC ([2]; BW25113, read-out: MIC ECΔtolC): 12.5 µg/mL (≈ 22.3 µM) | MIC [2, 4]: 12.5 µg/mL (≈ 22.3 µM) | MIC [2, 5]: 3.13 µg/mL (≈ 5.58 µM) | MIC ECΔtolC MH+BP/CCCP ([2]; {}): 1.56 µg/mL (≈ 2.78 µM) | MIC ECΔtolC MH+CCCP ([2]; {}): 6.25 µg/mL (≈ 11.1 µM) | MIC EC MH+BP/CCCP (E. coli BW25113): 12.5 µg/mL (≈ 22.3 µM) | MIC EC + (E. coli BW25113): 12.5 µg/mL | MIC (E. coli BW25113): 50 µg/mL (≈ 89.2 µM) | MIC (B. anthracis sterne): 3.13 µg/mL (≈ 5.58 µM) | MIC (P. vulgaris ATCC 33420): 50 µg/mL (≈ 89.2 µM) | MIC (B. subtilis ATCC23857): 3.13 µg/mL (≈ 5.58 µM) | MIC (S. aureus NRS 70 (MRSA)): 25 µg/mL (≈ 44.6 µM) | MIC (S. pneumoniae R6): 0.78 µg/mL (≈ 1.39 µM) | MIC (P. mirabilis ATCC 25933): 6.25 µg/mL (≈ 11.1 µM) | MIC (S. pyogenes ATCC700294): 0.78 µg/mL (≈ 1.39 µM) | MIC PA MH+BP/CCCP (P. aeruginosa PA01): 6.25 µg/mL (≈ 11.1 µM) | MIC PA + (P. aeruginosa PA01): 12.5 µg/mL | MIC (P. aeruginosa PA01; PA01, read-out: MIC PA): 25 µg/mL (≈ 44.6 µM) | MIC (P. aeruginosa PA01; PA01, read-out: MIC PA MH): 25 µg/mL (≈ 44.6 µM) | MIC (P. aeruginosa PA01; PA01, read-out: MIC PA MH+BP): 12.5 µg/mL (≈ 22.3 µM) | MIC (P. aeruginosa PA01; PA01, read-out: MIC PA MH+CCCP): 12.5 µg/mL (≈ 22.3 µM) | MIC (P. aeruginosa PA01; PA01, read-out: MIC PA −): 25 µg/mL (≈ 44.6 µM) | MIC (E. faecalis ATCC33186): 25 µg/mL (≈ 44.6 µM) | MIC [3]: 12.5 µg/mL (≈ 22.3 µM) | MIC ECΔampC + [3]: 6.25 µg/mL

CN1CC(O)=C(C(=O)NC(C(=O)NC2C(=O)N3C2SC(C)(C)C3C(=O)O)c2ccccc2)C1=O (stereo not drawn) [Compound 2742]
MIC [1]: 1.56 µg/mL (≈ 3.19 µM) | MIC ([2]; BW25113, read-out: MIC ECΔtolC): 12.5 µg/mL (≈ 25.6 µM) | MIC [2, 4]: 12.5 µg/mL (≈ 25.6 µM) | MIC [2, 5]: 6.25 µg/mL (≈ 12.8 µM) | MIC ECΔtolC MH+BP/CCCP ([2]; {}): 1.56 µg/mL (≈ 3.19 µM) | MIC ECΔtolC MH+CCCP ([2]; {}): 6.25 µg/mL (≈ 12.8 µM) | MIC EC MH+BP/CCCP (E. coli BW25113): 12.5 µg/mL (≈ 25.6 µM) | MIC EC + (E. coli BW25113): 25 µg/mL | MIC (E. coli BW25113): 100 µg/mL (≈ 205 µM) | MIC (B. anthracis sterne): 6.25 µg/mL (≈ 12.8 µM) | MIC (P. vulgaris ATCC 33420): 100 µg/mL (≈ 205 µM) | MIC (B. subtilis ATCC23857): 3.13 µg/mL (≈ 6.41 µM) | MIC (S. aureus NRS 70 (MRSA)): 100 µg/mL (≈ 205 µM) | MIC (S. pneumoniae R6): 1.56 µg/mL (≈ 3.19 µM) | MIC (P. mirabilis ATCC 25933): 6.25 µg/mL (≈ 12.8 µM) | MIC (S. pyogenes ATCC700294): 1.56 µg/mL (≈ 3.19 µM) | MIC PA MH+BP/CCCP (P. aeruginosa PA01): 6.25 µg/mL (≈ 12.8 µM) | MIC PA + (P. aeruginosa PA01): 12.5 µg/mL | MIC (P. aeruginosa PA01; PA01, read-out: MIC PA): 25 µg/mL (≈ 51.2 µM) | MIC (P. aeruginosa PA01; PA01, read-out: MIC PA MH): 25 µg/mL (≈ 51.2 µM) | MIC (P. aeruginosa PA01; PA01, read-out: MIC PA MH+BP): 12.5 µg/mL (≈ 25.6 µM) | MIC (P. aeruginosa PA01; PA01, read-out: MIC PA MH+CCCP): 12.5 µg/mL (≈ 25.6 µM) | MIC (P. aeruginosa PA01; PA01, read-out: MIC PA −): 25 µg/mL (≈ 51.2 µM) | MIC (E. faecalis ATCC33186): 25 µg/mL (≈ 51.2 µM) | MIC [3]: 25 µg/mL (≈ 51.2 µM) | MIC ECΔampC + [3]: 12.5 µg/mL
